Assay results from ChEMBL document CHEMBL3751842, “Novel triazolothiadiazines act as potent anticancer agents in liver cancer cells through Akt and ASK-1 proteins” (Bioorg Med Chem, 2016).
The source made the active and inactive calls. No cut-off for these calls is given here.

Experiments:
[1] = target: T1, Mitogen-activated protein kinase kinase kinase 5 (Homo sapiens) (UniProt Q99683); assay: Activation of ASK1 in human HuH7 cells assessed as Ser83 phosphorylation after 24 to 48 hrs by Western blot analysis; format: cell-based; conditions: Huh-7
T1 sequence (whole entry): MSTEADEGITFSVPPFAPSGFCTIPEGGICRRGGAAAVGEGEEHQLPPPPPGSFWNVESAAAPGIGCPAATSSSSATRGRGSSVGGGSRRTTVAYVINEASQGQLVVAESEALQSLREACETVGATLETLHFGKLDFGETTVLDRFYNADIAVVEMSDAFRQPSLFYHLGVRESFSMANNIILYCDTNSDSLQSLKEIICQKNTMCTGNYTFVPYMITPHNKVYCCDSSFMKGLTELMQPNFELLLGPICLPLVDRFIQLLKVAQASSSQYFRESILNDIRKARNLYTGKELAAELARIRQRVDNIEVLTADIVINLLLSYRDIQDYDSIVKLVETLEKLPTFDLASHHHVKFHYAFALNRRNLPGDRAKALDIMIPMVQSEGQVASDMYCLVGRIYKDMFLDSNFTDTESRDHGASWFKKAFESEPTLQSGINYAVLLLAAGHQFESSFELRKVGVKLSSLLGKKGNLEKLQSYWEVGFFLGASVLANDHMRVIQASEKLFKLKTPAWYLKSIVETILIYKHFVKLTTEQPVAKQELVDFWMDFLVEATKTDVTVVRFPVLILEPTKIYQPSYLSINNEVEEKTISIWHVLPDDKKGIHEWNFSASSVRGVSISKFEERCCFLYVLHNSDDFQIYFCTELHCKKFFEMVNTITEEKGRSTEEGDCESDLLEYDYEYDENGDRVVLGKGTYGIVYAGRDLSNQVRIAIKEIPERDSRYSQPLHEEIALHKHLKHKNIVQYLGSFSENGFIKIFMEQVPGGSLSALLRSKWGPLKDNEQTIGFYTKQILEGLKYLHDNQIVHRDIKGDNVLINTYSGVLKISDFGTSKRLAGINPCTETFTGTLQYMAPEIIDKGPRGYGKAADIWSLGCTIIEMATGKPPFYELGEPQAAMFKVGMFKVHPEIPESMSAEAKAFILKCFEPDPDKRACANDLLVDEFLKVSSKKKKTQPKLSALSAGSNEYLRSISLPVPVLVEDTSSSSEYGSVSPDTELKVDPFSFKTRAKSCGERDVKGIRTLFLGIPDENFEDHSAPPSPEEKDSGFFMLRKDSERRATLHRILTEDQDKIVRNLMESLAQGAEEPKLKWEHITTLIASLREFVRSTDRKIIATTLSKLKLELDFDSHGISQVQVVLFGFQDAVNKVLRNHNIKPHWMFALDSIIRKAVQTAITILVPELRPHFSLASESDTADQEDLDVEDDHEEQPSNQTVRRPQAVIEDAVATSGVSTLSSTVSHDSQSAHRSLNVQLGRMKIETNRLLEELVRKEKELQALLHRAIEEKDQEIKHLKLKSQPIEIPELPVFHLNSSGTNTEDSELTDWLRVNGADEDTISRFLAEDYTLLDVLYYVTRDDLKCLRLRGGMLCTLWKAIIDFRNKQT
Summary of the method: (§1)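 Cells were exposed to compound or DMSO control for 24 or 48 h. Lysates were loaded at […] protein per lane and immunoblotted with antibodies diluted 1:100 to 1:500 in 5% BSA-TBS-T. Targets were p-Akt (Ser473), Akt, p-GSK3-α/β (Ser21/9), GSK3-α/β, SAPK/JNK, p-SAPK/JNK (Thr183/Tyr185), PARP, p-β-catenin, β-catenin, cyclin D1, p-ASK1 (S83) and p-ASK1 (S966). Actin served as the loading control.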

[2] = system: Huh-7; assay: Induction of apoptosis in human HuH7 cells assessed as decrease in cyclin D1 level after 24 to 48 hrs by Western blot analysis; format: functional, cell-based; summary of the method: as §1
[3] = target: RAC-alpha serine/threonine-protein kinase (Homo sapiens) (UniProt P31749); assay: Inhibition of Akt phosphorylation in human HuH7 cells after 24 to 48 hrs by Western blot analysis; format: cell-based; conditions: Huh-7; summary of the method: as §1
RAC-alpha serine/threonine-protein kinase (Homo sapiens), sequence (P31749 whole entry): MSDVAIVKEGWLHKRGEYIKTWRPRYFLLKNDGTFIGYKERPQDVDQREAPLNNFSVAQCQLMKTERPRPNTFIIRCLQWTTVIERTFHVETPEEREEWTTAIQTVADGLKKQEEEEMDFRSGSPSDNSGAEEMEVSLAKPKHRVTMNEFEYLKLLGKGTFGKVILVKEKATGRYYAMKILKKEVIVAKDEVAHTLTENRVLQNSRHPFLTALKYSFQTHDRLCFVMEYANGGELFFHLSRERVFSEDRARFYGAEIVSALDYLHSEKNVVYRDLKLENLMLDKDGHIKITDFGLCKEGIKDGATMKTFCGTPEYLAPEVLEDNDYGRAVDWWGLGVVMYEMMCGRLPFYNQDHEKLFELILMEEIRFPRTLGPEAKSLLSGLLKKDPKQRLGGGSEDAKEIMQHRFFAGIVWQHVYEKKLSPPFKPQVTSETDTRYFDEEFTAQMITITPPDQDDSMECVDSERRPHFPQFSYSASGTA

[4] = system: Mahlavu; assay: Induction of oxidative stress in human Mahlavu cells assessed as ROS accumulation at 10 uM after 48 hrs by DCFH-DA staining based fluorescence microscopy; format: functional, cell-based
Summary of the method: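 Cells in 6-well dishes were treated with 10 µM compound or DMSO for 48 h. They were washed in PBS and stained for 15 min at 37°C in the dark with DCFH-DA solution (1 mM DCFH-DA, 10 mM glucose, 10 mM HEPES in PBS). After three PBS washes, cells were viewed by fluorescence microscopy. Selenium-deficient serum-free medium culture served as the positive control.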

[5] = system: Mahlavu; assay: Induction of oxidative stress in human Mahlavu cells assessed as ROS accumulation at 10 uM after 48 hrs by flow cytometry analysis; format: functional, cell-based
Summary of the method: (§2)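 Huh7 and Mahlavu cells were treated after 24 h with 10 µM compound or DMSO for 48 h. Cells were then trypsinized and processed with a MUSE oxidative stress kit for flow cytometric counting of ROS-positive cells. Cells grown in selenium-deficient serum-free medium served as the positive control.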

[6] = system: Huh-7; assay: Induction of apoptosis in human HuH7 cells assessed as PARP cleavage after 24 to 48 hrs by Western blot analysis; format: functional, cell-based; summary of the method: as §1
[7] = system: Huh-7; assay: Cytotoxicity against human HuH7 cells assessed as cell impedance at IC25 to IC100 measured every 30 mins for 72 hrs by RT-CES assay; format: functional, cell-based; conditions: TDE = time-dependent effect
Summary of the method: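 Huh7 cells were seeded at 1000–5000 cells/well on electrode plates. […] Impedance was read as cell index every 10 min for the first 24 h, then every 30 min, over 72 h. Data were normalized to DMSO; inhibition (%) = [1 − (CI treated/CI DMSO)] × 100. Each experiment was run at least three times.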

[8] = system: Huh-7; assay: Induction of oxidative stress in human HuH7 cells assessed as ROS accumulation at 10 uM after 48 hrs by flow cytometry analysis; format: functional, cell-based; summary of the method: as §2
[9] = system: MCF7; assay: Cytotoxicity against human MCF7 cells assessed as growth inhibition after 72 hrs by sulforhodamine B assay; format: functional, cell-based; conditions: Homo sapiens, MCF7, 72 h; read-out: IC50
Summary of the method: (§3)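 Cells were grown at 37°C, 5% CO2 in DMEM with 10% FBS. They were seeded at 1000–3000 cells/well, grown 24 h, then exposed to compound at 2.5–40 µM for 72 h. Cells were fixed in 10% TCA for 1 h at 4°C, stained with 0.4% SRB in 1% acetic acid for 10 min, and the dye solubilized in 10 mM Tris. Absorbance was read at 515 nm; runs were in triplicate; IC50 was calculated, with fits of R2 0.8–1 accepted.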

[10] = Cytotoxicity against human HCT116 cells assessed as growth inhibition after 72 hrs by sulforhodamine B assay; format: functional, cell-based, HCT-116; conditions: Homo sapiens, HCT-116, 72 h; read-out: IC50; summary of the method: as §3
[11] = Cytotoxicity against human Mahlavu cells assessed as growth inhibition after 72 hrs by sulforhodamine B assay; format: functional, cell-based; conditions: Homo sapiens, Mahlavu, 72 h; read-out: IC50; summary of the method: as §3
[12] = Effect on un-phosphorylated beta-catenin level in human HuH7 cells after 24 to 48 hrs by Western blot analysis; format: ADME, cell-based; conditions: huh-7; summary of the method: as §1
[13] = Effect on un-phosphorylated beta-catenin level in human Mahlavu cells after 24 to 48 hrs by Western blot analysis; format: ADME, cell-based; summary of the method: as §1

Row | Activity [1] | inhibition [3] | SMILES | Activity [2] | Activity [4] | Activity [5] | Activity [6] | Activity [7] | Activity [8] | IC50 [9] [µM] | IC50 [10] [µM] | IC50 [11] [µM] | Activity [12] | Activity [13]
1 | Active | Active | Cc1ccc(C2=Nn3c(nnc3C(C)c3ccc(CC(C)C)cc3)SC2)cc1 (stereo unspecified) | Active | Active | Active | Active | tde | Active | 6.3 | 4 | 8.5 | Non-toxic | Non-toxic
2 | Active | Active | COc1ccc(C2=Nn3c(nnc3C(C)c3ccc(CC(C)C)cc3)SC2)cc1 (stereo unspecified) | Active | Active | Active | Active | tde | Active | 5.2 | 4.2 | 13.6 | Non-toxic | Non-toxic
